In ChEMBL document CHEMBL3414427, “Structure-activity relationships of 3-O-β-chacotriosyl ursolic acid derivatives as novel H5N1 entry inhibitors” (Eur J Med Chem, 2015) one finds CC50, IC50 and inhibition data, which are given here for 16 compounds.

Series [1] in a line: Cytotoxicity against MDCK cells. Particulars: dog. It counts as cell-based, Canis lupus familiaris. Summed up:
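MDCK cells (ATCC) grown in DMEM containing glutamine, supplemented with 10% fetal calf serum. CC50 is the mean of three independent assays.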

The next series is described as follows: cells. It counts as functional, cell-based, Influenza A virus (A/Thailand/Kan353/2004(H5N1)). The settings on record: Influenza A virus, MDCK, 48 h.
Series [2] deals with Neuraminidase (Influenza A virus) (UniProt A5Z252). The series is described as follows: Inhibition of Influenza A virus (H5N1) neuraminidase N1 at 20 microg/ml after 30 mins by fluorescence based assay. Summed up:
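Fluorescence-based kit assay with purified N1-type neuraminidase in detection buffer. Test compound was added, then neuraminidase substrate. Incubated at 37 °C for 30 min; fluorescence read at excitation 340 nm and emission 535 nm.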

For series [3], the system named is Vesicular stomatitis virus. Description: Antiviral activity against VSV-G enveloped pseudovirus. The series is classed as functional, organism-based. Summed up: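 VSV-G pseudotyped particles (negative control), incubated with compound instead of H5N1 pseudovirus. MDCK cells (ATCC; DMEM with glutamine plus 10% FCS), seeded at 10⁴/well and grown overnight, then infected and incubated a further 48 h. Cells were PBS-washed and lysed, and luciferase activity was read by luminometer after adding substrate.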

SMILES strings stand for the structures. pIC50: −log10 of the molar value. Calls of active or inactive are those of the source. The calls are words filed in the database; no cut-off is given here.

As for `C=CCOC(=O)[C@]12CC[C@@H](C)[C@H](C)[C@H]1C1=CC[C@@H]3[C@@]4(C)CC[C@H](O[C@@H]5O[C@H](CO)[C@@H](O[C@@H]6O[C@@H](C)[C@H](O)[C@@H](O)[C@H]6O)[C@H](O)[C@H]5O[C@@H]5O[C@@H](C)[C@H](O)[C@@H](O)[C@H]5O)C(C)(C)[C@@H]4CC[C@@]3(C)[C@]1(C)CC2`, the 50% cytotoxic concentration (CC50) (usually the concentration that lowers cell viability or growth by half) in series [1] came out at 21.8 µM. In addition, the pIC50 – broadly, the IC50 on a negative log10 scale, so that one unit is a factor of ten – in “cells” is 4.47.

`CCN(CC)C(=O)[C@]12CC[C@@H](C)[C@H](C)[C@H]1C1=CC[C@@H]3[C@@]4(C)CC[C@H](O[C@@H]5O[C@H](CO)[C@@H](O[C@@H]6O[C@@H](C)[C@H](O)[C@@H](O)[C@H]6O)[C@H](O)[C@H]5O[C@@H]5O[C@@H](C)[C@H](O)[C@@H](O)[C@H]5O)C(C)(C)[C@@H]4CC[C@@]3(C)[C@]1(C)CC2` showed a CC50 in series [1] of 47 µM. In “cells”, this compound had a pIC50 of 5.85.

In series [1], `C[C@H]1[C@H](C)CC[C@]2(C(=O)OC3CCCC3)CC[C@]3(C)C(=CC[C@@H]4[C@@]5(C)CC[C@H](O[C@@H]6O[C@H](CO)[C@@H](O[C@@H]7O[C@@H](C)[C@H](O)[C@@H](O)[C@H]7O)[C@H](O)[C@H]6O[C@@H]6O[C@@H](C)[C@H](O)[C@@H](O)[C@H]6O)C(C)(C)[C@@H]5CC[C@]43C)[C@H]12` yielded a CC50 of 24.2 µM. The pIC50 in the series “cells” is 5.31.

Turning to `C[C@H]1[C@H](C)CC[C@]2(C(=O)O)CC[C@]3(C)C(=CC[C@@H]4[C@@]5(C)CC[C@H](O[C@@H]6O[C@H](CO)[C@@H](O[C@@H]7O[C@@H](C)[C@H](O)[C@@H](O)[C@H]7O)[C@H](O)[C@H]6O[C@@H]6O[C@@H](C)[C@H](O)[C@@H](O)[C@H]6O)C(C)(C)[C@@H]5CC[C@]43C)[C@H]12`, in series [1], the CC50 was 26.2 µM. In addition, the negative-log IC50 (pIC50) in “cells” was 5.00.

In turn, `C=C(C)[C@@H]1CC[C@]2(C(=O)OC)CC[C@]3(C)[C@H](CC[C@@H]4[C@@]5(C)CC[C@H](O[C@@H]6O[C@H](CO)[C@@H](O[C@@H]7O[C@@H](C)[C@H](O)[C@@H](O)[C@H]7O)[C@H](O)[C@H]6O[C@@H]6O[C@@H](C)[C@H](O)[C@@H](O)[C@H]6O)C(C)(C)[C@@H]5CC[C@]43C)[C@H]12` displayed a cytotoxic concentration (CC50) in series [1] of 33.9 µM. The compound also gave a pIC50 in the series “cells” of 5.68.

As for `COC(=O)[C@]12CCC(C)(C)C[C@H]1C1=CC[C@@H]3[C@@]4(C)CC[C@H](O[C@@H]5O[C@H](CO)[C@@H](O[C@@H]6O[C@@H](C)[C@H](O)[C@@H](O)[C@H]6O)[C@H](O)[C@H]5O[C@@H]5O[C@@H](C)[C@H](O)[C@@H](O)[C@H]5O)C(C)(C)[C@@H]4CC[C@@]3(C)[C@]1(C)CC2`, the cytotoxic concentration (CC50) in series [1] was 16.9 µM. In the series “cells”, this compound had a pIC50 of 5.43.

In series [1], `COC(=O)[C@@]1(C)CC[C@]2(C)CC[C@]3(C)C(=CC(=O)[C@@H]4[C@@]5(C)CC[C@H](O[C@@H]6O[C@H](CO)[C@@H](O[C@@H]7O[C@@H](C)[C@H](O)[C@@H](O)[C@H]7O)[C@H](O)[C@H]6O[C@@H]6O[C@@H](C)[C@H](O)[C@@H](O)[C@H]6O)C(C)(C)[C@@H]5CC[C@]43C)[C@@H]2C1` came in with a CC50 of 17.1 µM. The compound further gave a pIC50 in “cells” of 5.31.

For the compound `CCCOC(=O)[C@]12CC[C@@H](C)[C@H](C)[C@H]1C1=CC[C@@H]3[C@@]4(C)CC[C@H](O[C@@H]5O[C@H](CO)[C@@H](O[C@@H]6O[C@@H](C)[C@H](O)[C@@H](O)[C@H]6O)[C@H](O)[C@H]5O[C@@H]5O[C@@H](C)[C@H](O)[C@@H](O)[C@H]5O)C(C)(C)[C@@H]4CC[C@@]3(C)[C@]1(C)CC2`, in series [1], the CC50 was 19.2 µM. Also, the pIC50 in the series “cells” was 5.64.

Turning to `COC(=O)[C@]12CC[C@@H](C)[C@H](C)[C@H]1C1=CC[C@@H]3[C@@]4(C)CC[C@H](O[C@@H]5O[C@H](CO)[C@@H](O[C@@H]6O[C@@H](C)[C@H](O)[C@@H](O)[C@H]6O)[C@H](O)[C@H]5O[C@@H]5O[C@@H](C)[C@H](O)[C@@H](O)[C@H]5O)C(C)(C)[C@@H]4CC[C@@]3(C)[C@]1(C)CC2`, the inhibition result in series [2] and in series [3] was “inactive” each time. The CC50 in series [1] came out at 13 µM. The compound further showed a pIC50 in the series “cells” of 5.99.

Consider `C[C@H]1[C@H](C)CC[C@]2(C(=O)N(C)C)CC[C@]3(C)C(=CC[C@@H]4[C@@]5(C)CC[C@H](O[C@@H]6O[C@H](CO)[C@@H](O[C@@H]7O[C@@H](C)[C@H](O)[C@@H](O)[C@H]7O)[C@H](O)[C@H]6O[C@@H]6O[C@@H](C)[C@H](O)[C@@H](O)[C@H]6O)C(C)(C)[C@@H]5CC[C@]43C)[C@H]12`, for which the inhibition entry in series [2] and in series [3] was “inactive” in each case. In series [1], this compound displayed a 50% cytotoxic concentration (CC50) of 48.6 µM. Moreover, the pIC50 in the series “cells” is 6.01.

As for `O=C(NCCN1CCCCC1)c1cc(F)cc(C(F)(F)F)c1`, in series [1], the CC50 came out at 1480 µM. Besides, in the series “cells”, the pIC50 was 5.35.

On to `CCCCCOC(=O)[C@]12CC[C@@H](C)[C@H](C)[C@H]1C1=CC[C@@H]3[C@@]4(C)CC[C@H](O[C@@H]5O[C@H](CO)[C@@H](O[C@@H]6O[C@@H](C)[C@H](O)[C@@H](O)[C@H]6O)[C@H](O)[C@H]5O[C@@H]5O[C@@H](C)[C@H](O)[C@@H](O)[C@H]5O)C(C)(C)[C@@H]4CC[C@@]3(C)[C@]1(C)CC2`, for which, in series [1], the CC50 came out at 20.1 µM. The compound also showed a negative-log IC50 (pIC50) in the series “cells” of 5.43.

The compound `COC(=O)[C@]12CC[C@@H](C)[C@H](C)[C@H]1C1=CC(=O)[C@@H]3[C@@]4(C)CC[C@H](O[C@@H]5O[C@H](CO)[C@@H](O[C@@H]6O[C@@H](C)[C@H](O)[C@@H](O)[C@H]6O)[C@H](O)[C@H]5O[C@@H]5O[C@@H](C)[C@H](O)[C@@H](O)[C@H]5O)C(C)(C)[C@@H]4CC[C@@]3(C)[C@]1(C)CC2` gave a half-maximal cytotoxic concentration (CC50) in series [1] of 38.4 µM. This compound also gave a negative-log IC50 (pIC50) in “cells” of 5.25.

In series [1], `CNC(=O)[C@]12CC[C@@H](C)[C@H](C)[C@H]1C1=CC[C@@H]3[C@@]4(C)CC[C@H](O[C@@H]5O[C@H](CO)[C@@H](O[C@@H]6O[C@@H](C)[C@H](O)[C@@H](O)[C@H]6O)[C@H](O)[C@H]5O[C@@H]5O[C@@H](C)[C@H](O)[C@@H](O)[C@H]5O)C(C)(C)[C@@H]4CC[C@@]3(C)[C@]1(C)CC2` gave a CC50 of more than 200 µM. The compound further showed a negative-log IC50 (pIC50) in “cells” of 4.65.

Turning to `COC(=O)[C@]12CC[C@@H](C)[C@H](C)[C@H]1C1=CC[C@@H]3[C@@]4(C)CC[C@@H](O[C@@H]5O[C@H](CO)[C@@H](O[C@@H]6O[C@@H](C)[C@H](O)[C@@H](O)[C@H]6O)[C@H](O)[C@H]5O[C@@H]5O[C@@H](C)[C@H](O)[C@@H](O)[C@H]5O)C(C)(C)[C@@H]4CC[C@@]3(C)[C@]1(C)CC2`, the inhibition result in series [2] and in series [3] was “inactive” each time. Also, the cytotoxic concentration (CC50) in series [1] was more than 200 µM. The pIC50 in the series “cells” is 5.88.

As to `CCOC(=O)[C@]12CC[C@@H](C)[C@H](C)[C@H]1C1=CC[C@@H]3[C@@]4(C)CC[C@H](O[C@@H]5O[C@H](CO)[C@@H](O[C@@H]6O[C@@H](C)[C@H](O)[C@@H](O)[C@H]6O)[C@H](O)[C@H]5O[C@@H]5O[C@@H](C)[C@H](O)[C@@H](O)[C@H]5O)C(C)(C)[C@@H]4CC[C@@]3(C)[C@]1(C)CC2`, in series [1], the midpoint of cytotoxicity, the CC50, lay at 19.1 µM. In addition, the negative-log IC50 (pIC50) in “cells” was 5.94.
